In brackets after ≈: the same amount, converted by molar mass. Activity calls are given as the source filed them. The calls are words filed in the database; no cut-off is given here.
How the values were obtained:
[1] = system: Escherichia coli; experiment: Antibacterial activity against 5 x 10^5 CFU/ml CMY-30 producing Escherichia coli MC4100 harboring plasmid AC-cmy30 by microdilution method; type: functional
In short: (§1)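 Broth microdilution MIC in Mueller-Hinton broth with an inoculum of 5 × 10^5 CFU/ml. Isogenic E. coli MC4100 strains (vector control or carrying CMY-2 or CMY-30) were tested in parallel.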

[2] = system: Escherichia coli; experiment: Antibacterial activity against 5 x 10^5 CFU/ml CMY-2 producing Escherichia coli MC4100 harboring plasmid AC-cmy2 by microdilution method; type: functional; in short: as §1
[3] = Inhibition of Escherichia coli MC4100 Beta-Lactamase CMY-30 using cephalothin as reporter substrate
[4] = (§2) Inhibition of Escherichia coli MC4100 Beta-Lactamase CMY-2 using cephalothin as reporter substrate
[5] = system: Escherichia coli; experiment: Antibacterial activity against 5 x 10^5 CFU/ml CMY-30 producing Escherichia coli MC4100 harboring plasmid AC-cmy30 by microdilution method in presence of 2 ug/ml clavulanic acid; type: functional
In short: (§3)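 Broth microdilution MIC in Mueller-Hinton broth with an inoculum of 5 × 10^5 CFU/ml. Clavulanic acid was held at a fixed 2 μg/ml. Isogenic E. coli MC4100 strains (vector control or carrying CMY-2 or CMY-30) were tested in parallel.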

[6] = system: Escherichia coli; experiment: Antibacterial activity against 5 x 10^5 CFU/ml Escherichia coli MC4100 harboring plasmid ACYC184 by microdilution method; type: functional; in short: as §1
[7] = system: Escherichia coli; experiment: Antibacterial activity against 5 x 10^5 CFU/ml Escherichia coli MC4100 harboring plasmid ACYC184 by microdilution method in presence of 2 ug/ml clavulanic acid; type: functional; in short: as §3
[8] = system: Escherichia coli; experiment: Antibacterial activity against 5 x 10^5 CFU/ml CMY-2 producing Escherichia coli MC4100 harboring plasmid AC-cmy2 by microdilution method in presence of 2 ug/ml clavulanic acid; type: functional; in short: as §3
[9] = system: Escherichia coli; experiment: Inhibition of Escherichia coli DH5alpha beta-lactamase CMY-2 assessed as aztreonam hydrolysis
In short: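 Agar bioassay on MH agar seeded with E. coli DH5α indicator (10^5 CFU/ml), with 30 μg aztreonam disks. Purified cephalosporinase (700 ng in 10 μl phosphate buffer) was applied near each disk. Plates were incubated 18 h at 35°C and read for distortion of the inhibition zone against control disks.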

[10] = system: Escherichia coli; experiment: Ratio of Kcat to Km for Escherichia coli MC4100 Beta-Lactamase CMY-2
In short: (§4)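 CMY-2 purified from E. coli MC4100 carrying high-copy plasmid pB-cmy2. Cells in 20 mM Tris pH 7.4 sonicated, then Q- and S-Sepharose ion exchange, >95% pure by SDS-PAGE. Kinetic constants are means of four independent measurements. For some β-lactams Km was determined as Ki with cephalothin as reporter substrate.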

[11] = system: Escherichia coli; experiment: Ratio of Kcat to Km for Escherichia coli MC4100 Beta-Lactamase CMY-30 harboring Val211?Gly211 mutation
In short: (§5)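 Enzyme source was E. coli MC4100 carrying high-copy plasmids pB-cmy30 or pB-cmy2. Enzyme was released by sonication in 20 mM Tris, pH 7.4, then purified by Q- and S-Sepharose ion exchange to >95% purity by SDS-PAGE. Values are means of four independent measurements. For some β-lactams, Km was obtained as Ki using cephalothin as reporter substrate.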

[12] = system: Escherichia coli; experiment: Activity of Escherichia coli MC4100 Beta-Lactamase CMY-30 harboring Val211?Gly211 mutation; in short: as §5
[13] = system: Escherichia coli; experiment: Activity of Escherichia coli MC4100 Beta-Lactamase CMY-2; in short: as §4
[14] = system: Escherichia coli; experiment: as §2
[15] = system: Escherichia coli; experiment: Antibacterial activity against 5 x 10^5 CFU/ml CMY-30 producing Escherichia coli MC4100 harboring plasmid AC-cmy30 by microdilution method in presence of 4 ug/ml Tazobactam; type: functional
In short: (§6)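 Broth microdilution MICs in Mueller-Hinton broth, inoculum 5 × 10^5 CFU/ml. Isogenic E. coli MC4100 strains carrying CMY-30, CMY-2 or no CMY gene were tested in parallel. Tazobactam was held at a fixed 4 μg/ml.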

[16] = system: Escherichia coli; experiment: Antibacterial activity against 5 x 10^5 CFU/ml Escherichia coli MC4100 harboring plasmid ACYC184 by microdilution method in presence of 4 ug/ml Tazobactam; type: functional; in short: as §6
[17] = system: Escherichia coli; experiment: Antibacterial activity against 5 x 10^5 CFU/ml CMY-2 producing Escherichia coli MC4100 harboring plasmid AC-cmy2 by microdilution method in presence of 4 ug/ml Tazobactam; type: functional; in short: as §6

SMILES	MIC [1] [µg/mL]	MIC [2] [µg/mL]	Ki [3] [nM]	Ki [4] [nM]	MIC [6] [µg/mL]	kcat/Km [10] [M⁻¹ s⁻¹]	kcat/Km [11] [M⁻¹ s⁻¹]	kcat [12] [s⁻¹]	kcat [13] [s⁻¹]	other results
CO/N=C(\C(=O)N[C@@H]1C(=O)N2C(C(=O)[O-])=C(C[N+]3(C)CCCC3)CS[C@H]12)c1csc(N)n1	0.25 (≈ 0.52 µM)	0.25 (≈ 0.52 µM)	–	–	–	–	–	–	–	–
C[C@]1(/C=C\C#N)[C@H](C(=O)O)N2C(=O)C[C@H]2S1(=O)=O	–	–	200	100	–	–	–	–	–	–
CC1(C)S[C@@H]2[C@H](NC(=O)[C@H](N)c3ccc(O)cc3)C(=O)N2[C@H]1C(=O)O [AMOXICILLIN]	> 512	> 512	–	–	4 (≈ 10.9 µM)	–	–	–	–	MIC [5]: > 512 µg/mL; MIC [7]: 4 µg/mL; MIC [8]: > 512 µg/mL
C[C@H]1[C@H](NC(=O)/C(=N\OC(C)(C)C(=O)O)c2csc(N)n2)C(=O)N1S(=O)(=O)O [AZTREONAM]	128 (≈ 294 µM)	16 (≈ 36.7 µM)	17	2.1	–	–	–	–	–	Activity [9]: Active
N[C@@H](C(=O)N[C@@H]1C(=O)N2C(C(=O)O)=C(Cl)CS[C@H]12)c1ccccc1 [CEFACLOR ANHYDROUS]	> 512	> 512	–	–	2 (≈ 5.44 µM)	–	–	–	–	–
CO/N=C(\C(=O)N[C@@H]1C(=O)N2C(C(=O)O)=C(COC(C)=O)CS[C@H]12)c1csc(N)n1 [CEFOTAXIME]	256 (≈ 562 µM)	16 (≈ 35.1 µM)	300	5	0.12 (≈ 0.263 µM)	< 2e+06	5.7e+06	1.7	< 0.01	–
CO[C@@]1(NC(=O)Cc2cccs2)C(=O)N2C(C(=O)O)=C(COC(N)=O)CS[C@@H]21 [CEFOXITIN]	> 512	> 512	170	150	2 (≈ 4.68 µM)	2.3e+06	1.6e+06	0.28	0.35	–
CC(C)(O/N=C(\C(=O)N[C@@H]1C(=O)N2C(C(=O)[O-])=C(C[n+]3ccccc3)CS[C@H]12)c1csc(N)n1)C(=O)O [CEFTAZIDIME]	> 512	128 (≈ 234 µM)	140	20	0.25 (≈ 0.457 µM)	500000	2.9e+06	0.4	0.01	–
CO/N=C(\C(=O)N[C@@H]1C(=O)N2C(C(=O)O)=C(COC(N)=O)CS[C@H]12)c1ccco1 [CEFUROXIME]	> 512	> 512	–	–	2 (≈ 4.71 µM)	–	–	–	–	–
CC(=O)OCC1=C(C(=O)O)N2C(=O)[C@@H](NC(=O)Cc3cccs3)[C@H]2SC1 [CEPHALOTHIN]	> 512	> 512	–	–	2 (≈ 5.04 µM)	1.6e+07	1e+07	256	267	Km [12]: 26 µM; Km [13]: 17 µM
Cc1onc(-c2ccccc2Cl)c1C(=O)N[C@@H]1C(=O)N2[C@@H]1SC(C)(C)[C@@H]2C(=O)O [CLOXACILLIN]	–	–	2.3	0.2	–	–	–	–	–	–
CC1(C)S[C@@H]2[C@H](NC(=O)Cc3ccccc3)C(=O)N2[C@H]1C(=O)O [PENICILLIN G]	–	–	600	–	–	4e+07	3.8e+07	23	24	Km [14]: 0.6 µM
CCN1CCN(C(=O)N[C@@H](C(=O)N[C@@H]2C(=O)N3[C@@H]2SC(C)(C)[C@@H]3C(=O)O)c2ccccc2)C(=O)C1=O [PIPERACILLIN]	64 (≈ 124 µM)	128 (≈ 247 µM)	–	–	0.5 (≈ 0.966 µM)	–	–	–	–	MIC [15]: 16 µg/mL; MIC [16]: 0.5 µg/mL; MIC [17]: 16 µg/mL
C[C@]1(Cn2ccnn2)[C@H](C(=O)O)N2C(=O)C[C@H]2S1(=O)=O [TAZOBACTAM]	–	–	> 1000	800	–	–	–	–	–	–
CC1(C)S[C@@H]2[C@H](NC(=O)[C@H](C(=O)O)c3ccsc3)C(=O)N2[C@H]1C(=O)O [TICARCILLIN]	> 512	> 512	–	–	2 (≈ 5.2 µM)	–	–	–	–	MIC [5]: > 512 µg/mL; MIC [7]: 1 µg/mL; MIC [8]: > 512 µg/mL

From ChEMBL document CHEMBL1649546, “Extended-spectrum properties of CMY-30, a Val211Gly mutant of CMY-2 cephalosporinase” (Antimicrob Agents Chemother, 2009)
